# Sampled rows, rich in hits. Any-hit rate of the full collection: about 3.9%.
# DNA FID counter = counter-screen for HCV NS3 helicase inhibitors: DNA intercalator displacement; DNA fluorescent intercalator displacement, fluorescence; inhibition, % at 7.9 µM; hit rate 0.17% among 290,000; in the data active means inhibition above about 37%;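 further: 0% = vehicle and 100% = reference compound; higher means more ethidium bromide displaced from hairpin DNA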
# HCV core dimer = blocks dimerization of HCV core protein; hit rate 0.33% among 300,000; AID 1899; TR-FRET GST/Flag-core106 dimerization, 1536-well; inhibition, % at 5 µM;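 active means inhibition above the mean of all tested compounds plus 3 SD, set per screening campaign, cut at about 45% in these data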
#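 System – GST-tagged and Flag-tagged HCV core protein residues 1-106 · Repeats – one well for each compound · Technique – TR-FRET 671 and 617 nm emission · Doses – one concentration, 5 µM, in 0.5% DMSO · Times – 4 h, 22.5 °C incubation · Also added – Eu donor and XL665 acceptor anti-tag antibodies · Measure – percent inhibition of core106 dimerization signal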
# HSF1 activator = increases HSF-1 driven luciferase reporter signal; NIH3T3-HGL HSF-1 luciferase reporter, MG132, 8 h; 100% = twice DMSO control signal; activation, % at 9 µM; hit rate 1.7% among 300,000; AID 504408;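 active means mean replicate activation of at least 50% with a set share of replicates each reaching 50%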;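 further: 0% = median of the neutral control wells and 100% = twice that signal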
# HCV NS3 hel inh = inhibitors of Hepatitis C virus NS3 helicase | NS3 helicase DNA unwinding, Cy5 molecular beacon fluorescence | inhibition, % at 10.9 µM | hit rate 0.56% among 290,000 | AID 1800;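 active means inhibition above the mean of all tested compounds plus 3 SD, set per campaign, cut at about 35% in these data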;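 further: 0% = DMSO wells and 100% = thioflavine S control wells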
#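 Control set: DMSO versus 110 µM thioflavine S; Material: NS3 helicase fragment of HCV; Measured by: Cy5 fluorescence at 0 and 60 min, beacon hairpin quenching; Read-out basis: percent inhibition from t60/t0 fluorescence ratio; Times: reaction time 60 min, 25 °C; Repeats: single replicate; Compound dosing: single dose, 10.9 µM nominal final, DMSO 0.8% final.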
# HSF1 inh = HSF1 inhibition; NIH3T3-HGL HSE-luciferase, MG132-induced, luminescence 8 h; hits give low values; activity change, negative = inhibition, % at 7.5 µM (by protocol); hit rate 0.77% among 300,000;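 active means more than half of replicate wells show activity change below -50%, luminescence cut by over half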;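 further: luciferase reports HSF-1 transcriptional activity via heat shock element; 0% = median of DMSO wells and -100% = zero luminescence signal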
# HSP90 inh = inhibitors of HSP90 luciferase refolding in rabbit reticulocyte lysate | hit rate 0.91% among 290,000 | luciferase refolding luminescence, 3 h | inhibition, % at 5.6 µM;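 active means inhibition above the screen-wide mean plus 3 SD, computed separately per campaign, cut at about 16% in these data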;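 further: 0% = DMSO wells and 100% = 60 µM geldanamycin wells; inhibitors lower the luminescence because luciferase stays unfolded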
# The depositor's hits bear a star; · = no result shown.
SMILES,DNA FID counter,HCV core dimer,HSF1 activator,HCV NS3 hel inh,HSF1 inh,HSP90 inh
CCN(CCCNC(=O)C1CCC(=O)N1Cc1ccccc1Cl)c1cccc(C)c1 (centres undefined),-22,-5,77*,6,56,-3
CCN(CC)S(=O)(=O)c1ccc(Cl)c(C(=O)Nc2ccc(Cl)cc2[N+](=O)[O-])c1,2,7,12,-4,2,-6
Cc1cc(C)cc(C(=O)NC(=S)Nc2ccc3c(c2)OCCO3)c1,-1,-4,122*,9,71,2
CCOC(=O)c1c(NC(=O)CC2SC(N)=NC2=O)sc2c1CCC(C)C2 (centres undefined),-12,10,1,-4,0,59*
Cc1c(C(=S)Nc2ccccc2)cnn1-c1ccc([N+](=O)[O-])cc1,-1,-1,1,-7,11,-3
O=C(NC1CCCC1)C(c1ccncc1)N(Cc1ccco1)C(=O)c1ccc(-c2ccccc2)[nH]1 (centres undefined),-25,12,122*,-5,114,-1
COc1ccc(C)cc1NC(=O)n1ncc2c(C)cccc21,-7,3,32,-16,14,-2
COc1ccccc1NC(=O)c1ccc(SCC(=O)NCc2ccccc2Cl)c([N+](=O)[O-])c1,2,53*,6,3,0,0
COc1ccc(-n2c(Cc3ccccc3)nnc2SCc2ccc([N+](=O)[O-])cc2)cc1,-22,10,29,-21,16,2
Cc1ccc(-c2nc3cc(NC(=O)C(C)C)ccc3o2)cc1,-8,-1,-10,-3,-2,4
O=C(N/N=C/C(Br)=C/c1ccccc1)c1ccc([N+](=O)[O-])cc1,0,5,59*,3,47,5
c1ccc2c(c1)Cc1cc(CN3CCOCC3)ccc1-2,2,-4,56*,-9,41,0
CCOC(=O)N1CCC(c2cc(=O)n3[nH]c(C)c(-c4ccc(F)cc4)c3n2)CC1,-38,0,8,6,-6,3
O=C(c1cc(Cl)ccc1Cl)N1CCN(Cc2ccccc2)CC1,-22,·,-21,-9,-10,-5
Cc1coc2cc3oc(=O)c(CCC(=O)NCC(=O)O)c(C)c3cc12,-19,·,8,6,-2,-1
CCNc1nc(NCC)n2c(SCC(=O)Nc3ccc(C(F)(F)F)cc3[N+](=O)[O-])nnc2n1,-12,1,70*,13,31,-3
CCOc1ncccc1C(=O)NCCN1C(=O)S/C(=C/c2cccs2)C1=O,-1,6,-26,-2,5,0
Nc1nc(NCC2CCCO2)nc(Nc2ccc(Cl)cc2)c1[N+](=O)[O-] (centres undefined),0,-1,6,5,0,-1
Cc1nn(-c2ccccc2Cl)c(Cl)c1/C=N/Nc1nc2ccccc2s1,-3,3,-86,-1,-84*,5
CC(=O)Oc1ccc(C(=O)Cc2ccc3ccccc3n2)c(O)c1C,-4,9,76*,14,47,5
CCOc1ccc(NC(=O)CN(C)C(=O)c2ccc(OCC3CCCO3)cc2)cc1OCC (centres undefined),-43,3,-6,2,0,-2
COc1cc(OC)c(NC(=O)c2cncn2-c2ccc(F)cc2)cc1Cl,-9,-11,14,-5,11,2
FC(F)(F)c1cc(CO[C@@H]2CCCN[C@@H]2c2ccccc2)cc(C(F)(F)F)c1,·,-10,·,·,·,·
C#CCOCCOCCOCCNc1nc(N2CCN(C(=O)[C@H](CCCCN)n3cc([C@@H](N)CC(C)C)nn3)CC2)nc(N2CCN(C(=O)[C@H](Cc3cc4ccccc4[nH]3)n3cc([C@@H](N)Cc4ccc(O)cc4)nn3)CC2)n1,76*,-22,-14,-44,2,3
CCCCOc1ccc(N=Cc2ccc[nH]2)cc1,-1,-4,-73,2,-68*,-5
Cc1ccc(-c2cc(C(=O)NCCc3ccc(S(N)(=O)=O)cc3)c3ccccc3n2)cc1,-19,-4,21,13,11,3
CCc1cccc(NC(=O)C2CCCN(S(=O)(=O)c3cccs3)C2)c1 (centres undefined),-23,-2,-79,-6,-73*,1
COc1ccc(NC(=S)Nc2ccc(S(N)(=O)=O)cc2)c(OC)c1,13,1,5,2,-6,0
